Here are results for 19 compounds from PubChem BioAssay.

What is called viability is a read-out of living cells in per cent, often relative to untreated cells. For orientation: inhibition means the relative decrease from the control value, in per cent.

Active and inactive are the calls of the source. Cut-off read from the data, not from the text of the source, unless noted: active = inhibition above about 31%; inactive = the rest.

A short description of experiment [1]: HUVEC growth inhibition – cell-based, human, primary screen (AID 575;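 active = viability at or below 30% in both replicate assays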;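 note: 100% = median of untreated cell wells with 0.1% DMSO on each plate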). Particulars: HUVEC proliferation, CellTiter-Glo luminescence, 72 h; at 10 µM; stronger effect = lower value. In a few lines:
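Test system – primary HUVEC, no more than 12 passages · Dosing – one dose, 10 µM final, 0.1% DMSO · Times – 72 h treatment at 37 °C · Measured by – ATP-based CellTiter-Glo luminescent read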

Experiment [2] can be described thus: H69AR cell proliferation blockers – human, duplicate replicates, primary screen (AID 580;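 active = viability at or under a set limit in both replicates, limit being median viability minus 3 SD, cut at about 48% in these data, passing the limit was not always enough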;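 note: 100% = mean luminescence of untreated wells and 0% = no signal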). Particulars: H69AR lung tumor cells viability, ATP luminescence, 72 h; at 10 µM; stronger effect = lower value.
Experiment [3] in a line: MRP1 drug-resistance reversers in H69AR cells – cell-based, doxorubicin co-treatment, pilot screen (AID 601;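 active = viability loss from added drug above about 55%, and viability with drug at most 40%, in both replicates, limit read from the data, passing the limit was not always enough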). Particulars: CellTiter-Glo, 72 h, at 10 µM; for differential viability (reversal): stronger effect = higher value.
Experiment [4] is described as follows: yeast transport mutant growth inhibition pilot in 384-well plates, post-Golgi transport modulator project (AID 636). Particulars: absorbance 615 nm, about 18 h, stronger effect = higher value.
A short description of experiment [5]: growth suppression of yeast trafficking mutant, preliminary HTS, modulators of trafficking downstream of Golgi apparatus project, 1536-format plate, OD 615 nm (AID 637; in the data active = inhibition above about 30%). Particulars: yeast transport mutant growth, absorbance 615 nm, 18 h; stronger effect = higher value.
The mark [6] stands for this setting: H69AR cells + 2 uM doxorubicin, measured here: viability with 2 uM doxorubicin, stronger effect = lower value.
The mark [7] stands for this setting: H69AR cells, compound alone cytotoxicity.

Turning to `CC(C(=O)N1c2ccc(F)cc2CCC1C)N1C(=O)c2ccccc2C1=O` (stereo not drawn), the viability in experiment [1] was 114% (inactive); in experiment [2], 91.3% (inactive); in experiment [3] (setting [6]) it was 79.8%; in experiment [3] (setting [7]), 91.3%. The differential viability (reversal) in experiment [3] (H69AR cells + 2 uM doxorubicin) was 11.5% (inactive). The inhibition in experiment [4] is -5.26% (inactive); in experiment [5], 8.73% (inactive).

For `CCc1c(C)nc(N)n2c(SCC(=O)N3CCCc4ccccc43)nnc12`, the viability in experiment [1] was 107% (inactive); in experiment [2] it was 100% (inactive); in experiment [3] (setting [6]) it was 89.1%; in experiment [3] (setting [7]), 100%. The differential viability (reversal) in experiment [3] (H69AR cells + 2 uM doxorubicin) was 11.3% (inactive). For the same compound, the inhibition in experiment [4] was -3.29% (inactive); in experiment [5], -0.32% (inactive).

For the compound `Cc1ccc(S(=O)(=O)N2CCCC2)cc1S(=O)(=O)N1CCCC1`, the viability in experiment [1] was 90.9% (inactive); in experiment [2], 98.6% (inactive); in experiment [3] (setting [6]), 92.7%; in experiment [3] (setting [7]), 98.6%. For the same compound, the differential viability (reversal) in experiment [3] (H69AR cells + 2 uM doxorubicin) is 5.92% (inactive). Further, the inhibition in experiment [4] is -3.25% (inactive); in experiment [5] it was 2.54% (inactive).

Regarding `CC(=O)c1cc(-c2ccccc2)n(CC(=O)N2CCC(N3CCCCC3)CC2)c1C`, the viability was 85.3% (inactive) in experiment [1], 82.7% (inactive) in experiment [2], 85.1% in experiment [3] (setting [6]) and 82.7% in experiment [3] (setting [7]). The differential viability (reversal) in experiment [3] (H69AR cells + 2 uM doxorubicin) was -2.33% (inactive). The inhibition in experiment [4] was -2.73% (inactive); in experiment [5] it was 0.63% (inactive).

With `COc1ccc(Nc2ncc3c(n2)CC(c2ccc(OC)cc2)CC3=O)cc1` (stereo not drawn), the viability was 84.4% (inactive) in experiment [1], 97.4% (inactive) in experiment [2], 93.6% in experiment [3] (setting [6]) and 97.4% in experiment [3] (setting [7]). Further, in experiment [3] (H69AR cells + 2 uM doxorubicin), the differential viability (reversal) was 3.81% (inactive). The inhibition is -4% (inactive) in experiment [4] and 4.92% (inactive) in experiment [5].

Regarding `CN(c1ccccc1C(=O)N1CCN(c2cccc(Cl)c2)CC1)S(C)(=O)=O`, the viability is 108% (inactive) in experiment [1], 93.8% (inactive) in experiment [2], 94.5% in experiment [3] (setting [6]) and 93.8% in experiment [3] (setting [7]). Besides, the differential viability (reversal) in experiment [3] (H69AR cells + 2 uM doxorubicin) was -0.775% (inactive). Also, the inhibition is -6.53% (inactive) in experiment [4] and 1.43% (inactive) in experiment [5].

Turning to `Cc1c(NC(=O)c2cnn3c2NC(c2ccco2)CC3C(F)(F)F)c(=O)n(-c2ccccc2)n1C` (stereo not drawn), the viability was 81.5% (inactive) in experiment [1], 103% (inactive) in experiment [2], 87% in experiment [3] (setting [6]) and 103% in experiment [3] (setting [7]). In experiment [3] (H69AR cells + 2 uM doxorubicin), the differential viability (reversal) was 15.8% (inactive). Further, the inhibition in experiment [4] is -2.47% (inactive); in experiment [5] it was 3.65% (inactive).

Turning to `Cc1ccc(-c2nnnn2CS(=O)(=O)c2ccccc2)cc1`, the viability in experiment [1] is 86.7% (inactive); in experiment [2], 96.4% (inactive); in experiment [3] (setting [6]), 91.1%; in experiment [3] (setting [7]), 96.4%. The differential viability (reversal) in experiment [3] (H69AR cells + 2 uM doxorubicin) was 5.26% (inactive). Besides, the inhibition in experiment [4] is -2.08% (inactive); in experiment [5], -2.22% (inactive).

`O=C(Nc1nnc(C2CCCCC2)s1)c1cccs1`: the viability in experiment [1] is 102% (inactive); in experiment [2], 93.2% (inactive); in experiment [3] (setting [6]) it was 82.9%; in experiment [3] (setting [7]) it was 93.2%. Besides, the differential viability (reversal) in experiment [3] (H69AR cells + 2 uM doxorubicin) is 10.4% (inactive). In addition, the results for the inhibition in experiment [4] and in experiment [5] were 0% (inactive) and -3.81% (inactive), respectively.

Turning to `Cn1c(=O)c2ncn(CC(=O)NCCOc3ccccc3)c2n(C)c1=O`, the viability in experiment [1] was 108% (inactive); in experiment [2] it was 91.9% (inactive); in experiment [3] (setting [6]) it was 84.2%; in experiment [3] (setting [7]), 91.9%. In addition, in experiment [3] (H69AR cells + 2 uM doxorubicin), the differential viability (reversal) is 7.6% (inactive). Moreover, the inhibition is 0.39% (inactive) in experiment [4] and 5.71% (inactive) in experiment [5].

As for `O=C(Nc1ccc(Cl)cc1)N1CCSCC1`, the viability in experiment [1] is 97.6% (inactive); in experiment [2], 107% (inactive); in experiment [3] (setting [6]), 89.6%; in experiment [3] (setting [7]) it was 107%. Besides, in experiment [3] (H69AR cells + 2 uM doxorubicin), the differential viability (reversal) was 17% (inactive). For the same compound, the inhibition is -1.45% (inactive) in experiment [4] and -0.16% (inactive) in experiment [5].

For `COc1ccc(OC)c(N2Cc3cc(C)c(C)cc3C2)c1`, the viability in experiment [1] is 114% (inactive); in experiment [2], 95.3% (inactive); in experiment [3] (setting [6]), 88.4%; in experiment [3] (setting [7]), 95.3%. Besides, in experiment [3] (H69AR cells + 2 uM doxorubicin), the differential viability (reversal) is 6.88% (inactive). Also, the values for the inhibition in experiment [4] and in experiment [5] were -6.97% (inactive) and 4.44% (inactive), respectively.

For the compound `Cn1c(=O)c(NC(=O)c2ccccc2)c2n(c1=S)CCCCC2`, the viability in experiment [1] is 104% (inactive); in experiment [2], 90.8% (inactive); in experiment [3] (setting [6]) it was 97.6%; in experiment [3] (setting [7]), 90.8%. For the same compound, the differential viability (reversal) in experiment [3] (H69AR cells + 2 uM doxorubicin) was -6.87% (inactive). The inhibition in experiment [4] was -2.99% (inactive); in experiment [5], 3.65% (inactive).

As for `CCOc1ccc(OCC)c(NC(=O)C2CCN(c3ncccn3)CC2)c1`, the viability in experiment [1] is 105% (inactive); in experiment [2], 86.1% (inactive); in experiment [3] (setting [6]), 98.5%; in experiment [3] (setting [7]) it was 86.1%. Also, the differential viability (reversal) in experiment [3] (H69AR cells + 2 uM doxorubicin) was -12.5% (inactive). Besides, the inhibition was -3.47% (inactive) in experiment [4] and -2.06% (inactive) in experiment [5].

In the case of `COc1ccc(-c2nc(C(N)=O)c3[nH]c(=O)n(-c4cccc(Cl)c4)c3n2)cc1OC`, the viability in experiment [1] is 3.29% (active); in experiment [2], 1.2% (active); in experiment [3] (setting [6]) it was 2.13%; in experiment [3] (setting [7]), 1.2%. Moreover, the differential viability (reversal) in experiment [3] (H69AR cells + 2 uM doxorubicin) was -0.93% (inactive). Moreover, the inhibition in experiment [4] was 6.23% (inactive); in experiment [5], -0.33% (inactive).

Regarding `O=C(NCc1ccc(F)cc1)c1cc(-c2ccco2)on1`, the viability is 93.4% (inactive) in experiment [1], 92.5% (inactive) in experiment [2], 101% in experiment [3] (setting [6]) and 92.5% in experiment [3] (setting [7]). The differential viability (reversal) in experiment [3] (H69AR cells + 2 uM doxorubicin) was -8.09% (inactive). Further, the figures for the inhibition in experiment [4] and in experiment [5] were -2.89% (inactive) and -5.56% (inactive), respectively.

As for `O=C(NCC(=O)N(CCc1ccccc1)C(C(=O)NC1CCCC1)c1cccnc1)c1ccco1` (stereo not drawn), the viability was 96.9% (inactive) in experiment [1], 99.8% (inactive) in experiment [2], 101% in experiment [3] (setting [6]) and 99.8% in experiment [3] (setting [7]). Besides, in experiment [3] (H69AR cells + 2 uM doxorubicin), the differential viability (reversal) was -1.49% (inactive). Besides, the inhibition was -2.24% (inactive) in experiment [4] and -6.98% (inactive) in experiment [5].

`Cc1ccc(O)c(C(=O)c2cc(C#N)c(=O)n(CC3CCCO3)c2)c1` (stereo not drawn): the viability in experiment [1] was 93.2% (inactive); in experiment [2], 89.7% (inactive); in experiment [3] (setting [6]) it was 92.6%; in experiment [3] (setting [7]) it was 89.7%. The differential viability (reversal) in experiment [3] (H69AR cells + 2 uM doxorubicin) is -2.82% (inactive). Besides, the inhibition in experiment [4] is -1.3% (inactive); in experiment [5], 0.16% (inactive).

In the case of `COC(=O)C1=C(CSCc2ccco2)NC(=O)NC1c1cc(C)ccc1C` (stereo not drawn), the viability in experiment [1] is 98.4% (inactive); in experiment [2] it was 82.5% (inactive); in experiment [3] (setting [6]), 92%; in experiment [3] (setting [7]), 82.5%. In experiment [3] (H69AR cells + 2 uM doxorubicin), the differential viability (reversal) is -9.46% (inactive). The inhibition was -1.47% (inactive) in experiment [4] and -1.43% (inactive) in experiment [5].
